ChEMBL document CHEMBL4196161, “Lead Optimization of 5-Aryl Benzimidazolone- and Oxindole-Based AMPA Receptor Modulators Selective for TARP γ-8” (ACS Med Chem Lett, 2018)
≈ marks a conversion by molar mass, not a printed value.

How the values were obtained:
[1] = target: GRIA1/CACNG8 (Homo sapiens, UniProt P42261+Q8WXS5); experiment: Modulation of recombinant human GluA1 flop isoform/TARPgamma8 expressed in HEK293F cells assessed as blockade of glutamate-induced calcium flux by calcium 5/6 dye based FLIPR assay; format: cell-based
Procedure, shortened: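 HEK-293 cells expressing a human GluA1o-γ-8 fusion construct; FLIPR calcium-flux read-out; pIC50 reported as mean and standard deviation of at least three assays run in triplicate.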

[2] = target: GRIA1/CACNG2 (Homo sapiens, UniProt P42261+Q9Y698); experiment: Modulation of recombinant human GluA1 flop isoform/TARPgamma2 expressed in HEK293F cells assessed as blockade of glutamate-induced calcium flux by calcium 5/6 dye based FLIPR assay; format: cell-based
Procedure, shortened: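 HEK-293 cells transiently expressing human GluA1o cotransfected with γ-2; FLIPR calcium-flux read-out; pIC50 reported; n = 1, run in triplicate.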

[3] = Thermodynamic solubility of the compound in simulated gastric fluid at pH 1.6 incubated under stirred condition for 3 days; format: physicochemical; settings: read-out: Therm_solubility
Procedure, shortened: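 Thermodynamic solubility (μM) determined in simulated gastric fluid at pH 1.6 and in fasted state simulated intestinal fluid at pH 6.5.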

[4] = Apparent permeability across apical to basolateral side in MDCK-MDR1 cells at 5 uM measured after 60 mins by LC-MS/MS analysis; format: ADME, cell-based, Canis lupus familiaris; settings: dog
Procedure, shortened: (§1)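 Bidirectional apparent permeability measured in Madin–Darby canine kidney cells transfected with the MDR1 (P-gp) gene; Papp reported in ×10–6 cm/s.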

[5] = Hepatic extraction ratio in rat liver microsomes at 1 uM measured after 60 mins in presence of NADPH by LC-MS/MS analysis; format: ADME, microsome; settings: read-out: ERH
Procedure, shortened: (§2)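 Human or rat liver microsomal stability at 1 μM; results expressed as extraction ratio, i.e. predicted hepatic clearance divided by species-specific hepatic blood flow.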

[6] = Thermodynamic solubility of the compound in fasted state simulated intestinal fluid at pH 6.5 incubated under stirred condition for 3 days; settings: read-out: Therm_solubility
[7] = Apparent permeability across basolateral to apical side in MDCK-MDR1 cells at 5 uM measured after 60 mins by LC-MS/MS analysis; format: ADME, cell-based, Canis lupus familiaris; settings: dog; procedure, shortened: as §1
[8] = Hepatic extraction ratio in human liver microsomes at 1 uM measured after 60 mins in presence of NADPH by LC-MS/MS analysis; format: ADME, microsome; settings: read-out: ERH; procedure, shortened: as §2
[9] = Protein binding in human plasma assessed as unbound fraction at 1 uM measured after 6 hrs by equilibrium dialysis method; format: ADME, cell-free
Procedure, shortened: (§3)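 Human or rat plasma protein binding at 1 μM compound, expressed as fraction unbound (fub).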

[10] = Protein binding in rat plasma assessed as unbound fraction at 1 uM measured after 6 hrs by equilibrium dialysis method; format: ADME, cell-free; procedure, shortened: as §3
[11] = species: Homo sapiens; experiment: Selectivity ratio of IC50 for recombinant human GluA1 flop isoform/TARPgamma2 expressed in HEK293F cells to IC50 for recombinant human GluA1 flop isoform/TARPgamma8 expressed in HEK293F cells; format: cell-based
Procedure, shortened: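 Calcium-flux (FLIPR) inhibition in HEK-293 cells, giving pIC50 for each receptor. For γ-8, cells expressed a human GluA1o–γ-8 fusion construct, with at least three assays run in triplicate and reported as mean ± SD. For γ-2, cells expressed human GluA1-flop cotransfected with γ-2. The ratio compares the γ-2 IC50 with the γ-8 IC50.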

[12] = Fraction unbound in rat brain at 5 uM after 5 hrs by equilibrium dialysis method; format: ADME, tissue-based
Procedure, shortened: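 Rat brain tissue binding, reported as fraction unbound, at 5 μM compound.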

[13] = tested on: Rattus norvegicus; experiment: Ex vivo receptor occupancy at GluA/TARPgamma8 in po dosed Sprague-Dawley rat assessed as plasma concentration causing 50% reduction in [3H]JNJ-56022486 receptor labeling in hippocampus at ED50 at Tmax by autoradiography; format: functional, organism-based
Procedure, shortened: (§4)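 Oral dose–response in Sprague–Dawley rats, n = 3/dose (8 doses in one study; vehicle 0.5% HPMC or 20% HP-β-CD); hippocampal occupancy measured at Tmax by ex vivo autoradiography using [3H]-12; EC50 expressed against plasma (ng/mL) or brain (ng/g) exposure, ED50 against dose.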

[14] = tested on: Rattus norvegicus; experiment: Ex vivo receptor occupancy at GluA/TARPgamma8 in po dosed Sprague-Dawley rat assessed as brain concentration causing 50% reduction in [3H]JNJ-56022486 receptor labeling in hippocampus at Tmax by autoradiography; format: functional, organism-based; procedure, shortened: as §4
[15] = tested on: Rattus norvegicus; experiment: Ex vivo receptor occupancy at GluA/TARPgamma8 in po dosed Sprague-Dawley rat assessed as reduction in [3H]JNJ-56022486 receptor labeling in hippocampus measured within 10 mins by autoradiography; format: functional
[16] = tested on: Rattus norvegicus; experiment: Ex vivo receptor occupancy at GluA/TARPgamma8 in po dosed Sprague-Dawley rat assessed as plasma concentration causing 50% reduction in [3H]JNJ-56022486 receptor labeling in hippocampus at Tmax by autoradiography; format: functional, organism-based; procedure, shortened: as §4
[17] = Half life in Sprague-Dawley rat at 1 mg/kg, iv administered as single dose by LC-MS/MS analysis; format: ADME, organism-based; settings: in vivo
Procedure, shortened: (§5)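 Single 1 mg/kg i.v. dose as a solution to Sprague–Dawley rats (n = 3/group); vehicle 20% HP-β-CD in one study series, 1:1 PEG400/H2O in the other; plasma PK parameters derived.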

[18] = Clearance in Sprague-Dawley rat at 1 mg/kg, iv administered as single dose by LC-MS/MS analysis; format: ADME, organism-based; settings: in vivo; procedure, shortened: as §5
[19] = tested on: Rattus norvegicus; experiment: Ex vivo receptor occupancy at GluA/TARPgamma8 in po dosed Sprague-Dawley rat assessed as brain concentration causing 50% reduction in [3H]JNJ-56022486 receptor labeling in hippocampus at ED50 at Tmax by autoradiography; format: functional, organism-based; procedure, shortened: as §4
[20] = tested on: Rattus norvegicus; experiment: Ex vivo receptor occupancy at GluA/TARPgamma8 in Sprague-Dawley rat assessed as reduction in [3H]JNJ-56022486 receptor labeling in hippocampus at 3 mg/kg, po at Tmax by autoradiography relative to control; format: functional
Procedure, shortened: (§6)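 Rats (Sprague–Dawley, n = 2/dose group) dosed orally with suspensions in 0.5% HPMC at 3 or 10 mg/kg; hippocampal GluA/γ-8 occupancy at Tmax by ex vivo autoradiography with [3H]12 radiotracer; brain (ng/g) and plasma (ng/mL) concentrations taken at Tmax.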

[21] = Volume of distribution at steady state in Sprague-Dawley rat at 1 mg/kg, iv administered as single dose by LC-MS/MS analysis; format: ADME, organism-based; settings: in vivo, read-out: Vdss; procedure, shortened: as §5
[22] = tested on: Rattus norvegicus; experiment: Ex vivo receptor occupancy at GluA/TARPgamma8 in po dosed Sprague-Dawley rat assessed as plasma concentration causing reduction in [3H]JNJ-56022486 receptor labeling in hippocampus at 10 mg/kg, po at Tmax by autoradiography; format: functional, organism-based; procedure, shortened: as §6
[23] = tested on: Rattus norvegicus; experiment: Ex vivo receptor occupancy at GluA/TARPgamma8 in Sprague-Dawley rat assessed as reduction in [3H]JNJ-56022486 receptor labeling in hippocampus at 10 mg/kg, po at Tmax by autoradiography relative to control; format: functional; procedure, shortened: as §6
[24] = tested on: Rattus norvegicus; experiment: Ex vivo receptor occupancy at GluA/TARPgamma8 in po dosed Sprague-Dawley rat assessed as plasma concentration causing reduction in [3H]JNJ-56022486 receptor labeling in hippocampus at 3 mg/kg, po at Tmax by autoradiography; format: functional, organism-based; procedure, shortened: as §6

GRIA1/CACNG2, sequence (P42261 whole entry, canonical isoform): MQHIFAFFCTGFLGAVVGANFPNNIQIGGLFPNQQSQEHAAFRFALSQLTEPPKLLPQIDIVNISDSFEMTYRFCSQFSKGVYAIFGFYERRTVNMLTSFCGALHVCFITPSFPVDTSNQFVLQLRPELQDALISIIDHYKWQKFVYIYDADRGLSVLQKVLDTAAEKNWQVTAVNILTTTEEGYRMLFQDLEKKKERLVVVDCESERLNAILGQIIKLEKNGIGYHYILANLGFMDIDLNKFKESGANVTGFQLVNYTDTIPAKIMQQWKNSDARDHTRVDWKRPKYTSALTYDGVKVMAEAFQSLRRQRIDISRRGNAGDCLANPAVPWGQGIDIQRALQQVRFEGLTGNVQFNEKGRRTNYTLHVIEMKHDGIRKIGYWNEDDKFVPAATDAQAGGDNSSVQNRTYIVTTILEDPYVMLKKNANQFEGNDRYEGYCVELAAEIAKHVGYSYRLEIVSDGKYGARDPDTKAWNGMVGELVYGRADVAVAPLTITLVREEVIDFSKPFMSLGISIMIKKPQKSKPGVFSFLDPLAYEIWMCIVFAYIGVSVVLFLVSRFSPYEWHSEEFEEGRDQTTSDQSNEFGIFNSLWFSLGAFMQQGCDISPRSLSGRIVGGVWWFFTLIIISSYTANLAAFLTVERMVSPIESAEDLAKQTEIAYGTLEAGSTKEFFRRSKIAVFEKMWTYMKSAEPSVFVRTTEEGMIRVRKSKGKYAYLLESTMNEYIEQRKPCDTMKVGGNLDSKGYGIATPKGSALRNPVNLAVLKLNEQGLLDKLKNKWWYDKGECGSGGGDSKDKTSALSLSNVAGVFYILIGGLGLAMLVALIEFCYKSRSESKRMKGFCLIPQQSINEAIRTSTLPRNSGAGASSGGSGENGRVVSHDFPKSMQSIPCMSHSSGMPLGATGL
GRIA1/CACNG2, sequence (Q9Y698 whole entry, canonical isoform): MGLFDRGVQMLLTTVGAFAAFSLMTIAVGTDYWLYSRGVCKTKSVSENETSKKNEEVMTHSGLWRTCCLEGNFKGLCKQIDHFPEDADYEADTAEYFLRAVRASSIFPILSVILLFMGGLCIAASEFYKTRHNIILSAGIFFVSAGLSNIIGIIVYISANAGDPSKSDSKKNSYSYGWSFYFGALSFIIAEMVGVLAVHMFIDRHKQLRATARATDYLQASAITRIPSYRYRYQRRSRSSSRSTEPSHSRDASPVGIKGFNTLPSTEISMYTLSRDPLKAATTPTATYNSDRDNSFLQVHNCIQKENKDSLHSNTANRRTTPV
GRIA1/CACNG8, sequence (P42261 whole entry, the tested form may be a part, canonical isoform): as the sequence (P42261 whole entry, canonical isoform) above
GRIA1/CACNG8, sequence (Q8WXS5 whole entry, the tested form may be a part, canonical isoform): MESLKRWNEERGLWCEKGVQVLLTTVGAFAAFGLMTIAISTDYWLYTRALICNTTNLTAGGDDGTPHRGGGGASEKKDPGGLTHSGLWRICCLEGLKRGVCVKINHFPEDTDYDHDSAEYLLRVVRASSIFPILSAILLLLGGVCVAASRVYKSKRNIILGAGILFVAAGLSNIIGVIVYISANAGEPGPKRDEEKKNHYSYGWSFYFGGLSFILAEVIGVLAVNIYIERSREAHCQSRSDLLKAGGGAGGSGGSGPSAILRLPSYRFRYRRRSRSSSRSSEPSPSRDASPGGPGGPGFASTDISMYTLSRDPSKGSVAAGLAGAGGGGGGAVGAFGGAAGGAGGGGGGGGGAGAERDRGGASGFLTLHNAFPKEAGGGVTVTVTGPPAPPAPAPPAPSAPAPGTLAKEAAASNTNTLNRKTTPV

| Structure (SMILES) | IC50 [1] | IC50 [2] | solubility thermodynamic at 72 h [3] | Papp A→B at 1 h, 5 µM [4] | hepatic extraction ratio at 1 h, 1 µM [5] | solubility thermodynamic at 72 h [6] | Papp B→A at 1 h, 5 µM [7] | hepatic extraction ratio at 1 h, 1 µM [8] | fraction unbound at 6 h, 1 µM [9] | other results |
| --- | --- | --- | --- | --- | --- | --- | --- | --- | --- | --- |
| Cc1ccccc1-c1ccc2c(c1)CC(=O)N2 | 2510 nM | > 10000 nM | – | – | – | – | – | – | – | – |
| COc1cccc(Cl)c1-c1ccc2[nH]c(=O)[nH]c2c1 | 126 nM | > 10000 nM | 19 µM (≈ 5.22 µg/mL) | 26 ×10⁻⁶ cm/s | 0.6 | 142 µM (≈ 39 µg/mL) | 50 ×10⁻⁶ cm/s | 0.3 | – | – |
| O=c1[nH]c2ccc(-c3c(Cl)cccc3Cl)cc2[nH]1 | 50.1 nM | > 10000 nM | < 4 µM | 26 ×10⁻⁶ cm/s | 0.3 | 69 µM (≈ 19.3 µg/mL) | 49 ×10⁻⁶ cm/s | < 0.3 | 0.5 | fraction unbound at 6 h, 1 µM [10]: 0.6 |
| Cc1cc(-c2c(Cl)cccc2OC(F)(F)F)cc2c1NC(=O)C2 | – | 10000 nM | < 4 µM | – | 0.4 | 55 µM (≈ 18.8 µg/mL) | – | 0.5 | 0.3 | Ratio IC50 [11]: > 1000; fraction unbound at 5 h, 5 µM [12]: 0.4; EC50 [13]: 9 ng/mL (≈ 0.0263 µM); EC50 [14]: 71 ng/g; ED50 [15]: 0.6 mg/kg; EC50 [16]: 9 ng/mL (≈ 0.0263 µM); half-life [17]: 1.9 h; clearance [18]: 28 mL/min/kg; EC50 [19]: 71 ng/g; Occ [20]: 82%; Vd [21]: 3.5 L/kg; fraction unbound at 6 h, 1 µM [10]: 0.6 |
| O=C1Cc2cc(-c3c(Cl)cccc3OC(F)(F)F)cc(F)c2N1 | 2.51 nM | – | – | – | – | – | – | – | – | – |
| Cc1cccc(Cl)c1-c1ccc2[nH]c(=O)[nH]c2c1 | 50.1 nM | > 10000 nM | < 4 µM | 25 ×10⁻⁶ cm/s | 0.6 | 146 µM (≈ 37.8 µg/mL) | 32 ×10⁻⁶ cm/s | < 0.3 | 0.9 | – |
| Cc1cc(-c2c(Cl)cncc2OC(F)(F)F)cc2c1NC(=O)C2 | 2.51 nM | > 10000 nM | 11 µM (≈ 3.77 µg/mL) | 44 ×10⁻⁶ cm/s | 0.5 | 45 µM (≈ 15.4 µg/mL) | 51 ×10⁻⁶ cm/s | < 0.3 | – | Ratio IC50 [11]: > 1000; Cp [22]: 2050 ng/mL; Occ [23]: 86%; ED50 [15]: 5.4 mg/kg; half-life [17]: 1.4 h; clearance [18]: 37 mL/min/kg; Cp [24]: 87 ng/mL; Vd [21]: 2.7 L/kg |
| O=c1[nH]c2ccc(-c3c(Cl)cccc3OC(F)(F)F)cc2o1 | 2510 nM | – | – | – | – | – | – | – | – | – |
